From publication PMC4127403 (Analytical chemistry, 2012)

Tests used:
[1] = target: aequorin (AEQ), cysteine-free mutant (Aequorea victoria, UniProt P07164, C152S/C159S/C187S); assay: AEQ bioluminescence inhibition assay; type: biochemical; conditions: for effect on bioluminescence emission of AEQ: 5.0 × 10^–10 M coelenterazine, 2 h incubation; for expected suitability for the inhibition assay: speculated, compounds not available, test planned
aequorin (AEQ) [2] = assay: Effect of OH-PCB on AEQ; type: biochemical, Aequorea victoria; conditions: initial experiments with apoaequorin and coelenterazine
In short: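 ApoAEQ stock was diluted to 1.21 × 10−7 M in 30 mM Tris/HCl pH 7.5, 2 mM EDTA and charged with three-fold molar excess coelenterazine, 4 °C, 18 h. Aequorin was then mixed with test compound in DMSO at 10% or 20% v/v, with DMSO-only and buffer controls. A 10 μL portion was triggered with 50 μL 100 mM Tris/HCl pH 7.5, 100 mM CaCl2 and read on a tube luminometer.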

aequorin (AEQ) [3] = assay: AEQ bioluminescence inhibition assay in spiked tap water; type: biochemical, Aequorea victoria
In short: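 Tap water was spiked with test compound standards prepared in DMSO. Same conditions as the buffer assay: 20 μL sample into 80 μL 1.21 × 10−7 M apoAEQ (30 mM Tris/HCl pH 7.5, 2 mM EDTA), 5.0 × 10−10 M final coelenterazine, triplicates, 2 h at 4 °C. Light was triggered with 100 μL 100 mM Tris/HCl pH 7.5, 100 mM CaCl2 and read for 6 s.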

aequorin (AEQ) [4] = assay: AEQ bioluminescence inhibition assay in spiked human serum; type: biochemical, Aequorea victoria
In short: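 Cysteine-free apoaequorin was expressed in E. coli, secreted, and purified by DEAE and butyl HIC to >95% purity. Human serum was spiked with test compound standards in DMSO (90 μL serum + 10 μL standard). 20 μL of this was added to 80 μL 1.21 × 10−7 M apoAEQ in Buffer A with 5.0 × 10−10 M final coelenterazine, in triplicate, held 2 h at 4 °C. Ca2+/Tris pH 7.5 injection triggered light, collected for 6 s.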

aequorin (AEQ) [5] = assay: Selectivity studies of the AEQ inhibition assay; type: biochemical, Aequorea victoria; conditions: 1.0 × 10^−4 M compound, 5.0 × 10^−10 M coelenterazine
In short: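 Selectivity used the optimized inhibition format with various organic compounds dissolved in DMSO. 1.21 × 10−7 M apoAEQ was incubated with 1.0 × 10−4 M compound and 5.0 × 10−10 M coelenterazine, 2 h at 4 °C. Light was triggered by Ca2+ (100 mM CaCl2, 100 mM Tris/HCl pH 7.5) and collected for 6 s. Values are the mean of three measurements ± 1 standard deviation.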

[6] = cited from earlier work
[7] = fetal rat plasma and brain; cited from earlier work
apoaequorin (apoAEQ) = apoaequorin (apoAEQ) (Aequorea victoria, UniProt P07164, C152S/C159S/C187S); assay: Coelenterazine dose-response curve - EC50 determination; type: biochemical
Sequence of apoaequorin (apoAEQ) (P07164 8-196 C152S/C159S/C187S): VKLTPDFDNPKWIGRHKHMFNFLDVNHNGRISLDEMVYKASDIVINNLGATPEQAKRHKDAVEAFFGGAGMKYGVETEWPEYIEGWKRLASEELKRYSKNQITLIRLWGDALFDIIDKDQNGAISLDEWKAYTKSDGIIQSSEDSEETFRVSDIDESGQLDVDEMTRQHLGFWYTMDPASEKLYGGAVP

Sequence of aequorin (AEQ), cysteine-free mutant (P07164 8-196 C152S/C159S/C187S): as above

## Oc1ccccc1-c1cc(Cl)c(Cl)c(Cl)c1Cl [2 hydroxy-2',3',4',5'-tetrachlorobiphenyl]
[1]
  IC50: 1.33 µM

## Oc1cccc(-c2cc(Cl)ccc2Cl)c1O [2,3-dihydroxy-2',5'-dichlorobiphenyl]
[1]
  IC50: 1380 µM

## Oc1cccc(-c2ccc(Cl)c(Cl)c2)c1O [2,3-dihydroxy-3',4'-dichlorobiphenyl]
[1]
  IC50: 550 µM

## Oc1ccc(Cl)cc1-c1cc(Cl)c(Cl)c(Cl)c1Cl [2-hydroxy-2',3',4',5,5'-pentachlorobiphenyl]
Aequorin (AEQ) [2]
  decrease of AEQ bioluminescence activity: 99%
[1]
  IC50: 0.097 µM
[1]; 5.0 × 10^−10 M coelenterazine, buffer
  detection limit: 33 nM
[1]; buffer containing HSA (data not shown)
  detection limit in buffer containing HSA: 3.45 µM
Aequorin (AEQ) [3]
  detection limit in tap water: 132 nM
Aequorin (AEQ) [4]
  detection limit in serum: 5.02 µM

## Oc1c(Cl)ccc(Cl)c1-c1cc(Cl)c(Cl)cc1Cl [2-hydroxy-2',3,4',5',6-pentachlorobiphenyl]
[1]
  IC50: 0.028 µM
[1]; best detection limit of the assay (abstract)
  detection limit: 11 nM

## Oc1ccccc1-c1c(Cl)cc(Cl)cc1Cl [2-hydroxy-2',4',6'-trichlorobiphenyl]
[1]
  IC50: 155 µM

## Oc1ccc(-c2ccc(Cl)c(Cl)c2)cc1O [3,4-dihydroxy-3',4'-dichlorobiphenyl]
[1]
  IC50: > 2000 µM
  effect on bioluminescence emission of AEQ: did not produce a decrease in the bioluminescence emission of AEQ

## O=C(O)c1cccc(Cl)c1 [3-chloro-benzoic acid]
Aequorin (AEQ) [5]
  effect on bioluminescence generated by AEQ: do not decrease the bioluminescence

## Oc1cccc(-c2ccc(Cl)cc2)c1 [3-hydroxy-4'-chlorobiphenyl]
[1]
  IC50: > 2000 µM
  effect on bioluminescence emission of AEQ: did not produce a decrease in the bioluminescence emission of AEQ

## Oc1ccc(-c2cc(Cl)c(Cl)c(Cl)c2Cl)cc1Cl [4-hydroxy-2',3,3',4',5'-pentachlorobiphenyl]
[1]
  IC50: 2.28 µM
  effect on bioluminescence emission of AEQ: greatly inhibited aequorin bioluminescence

## Oc1c(Cl)cc(-c2ccc(Cl)cc2Cl)cc1Cl [4-hydroxy-2',3,4',5-tetrachlorobiphenyl]
[1]
  IC50: 17.5 µM

## Oc1c(Cl)cc(-c2ccccc2Cl)cc1Cl [4-hydroxy-2',3,5-trichlorobiphenyl]
[1]
  IC50: 290 µM

## Oc1ccc(-c2c(Cl)cc(Cl)cc2Cl)cc1 [4-hydroxy-2',4',6'-trichlorobiphenyl]
[1]
  IC50: 15.4 µM

## Oc1ccc(-c2cc(Cl)ccc2Cl)cc1 [4-hydroxy-2',5'-dichlorobiphenyl]
[1]
  IC50: 138 µM

## Oc1ccc(-c2c(Cl)c(Cl)cc(Cl)c2Cl)c(Cl)c1 [4-hydroxy-2,2',3',5',6'-pentachlorobiphenyl]
[1]
  IC50: 9.77 µM
  effect on bioluminescence emission of AEQ: greatly inhibited aequorin bioluminescence

## Oc1c(Cl)cc(-c2cc(Cl)c(Cl)cc2Cl)c(Cl)c1Cl [4-hydroxy-2,2',3,4',5,5'-hexachlorobiphenyl]
[1]
  expected suitability for the inhibition assay: would be suitable for this inhibition assay
[6]
  estrogenic activity: anti-estrogenic

## Oc1c(Cl)cc(-c2ccc(Cl)c(Cl)c2)c(Cl)c1Cl [4-hydroxy-2,3,3',4',5-pentachlorobiphenyl]
[7]
  levels of thyroxine after exposure: lower levels of thyroxine
[1]
  expected suitability for the inhibition assay: would be suitable for this inhibition assay
[6]
  estrogenic activity: weakly estrogenic

## Oc1c(Cl)cc(-c2ccc(Cl)c(Cl)c2)cc1Cl [4-hydroxy-3,3',4',5-tetrachlorobiphenyl]
[1]
  IC50: 130 µM
  effect on bioluminescence emission of AEQ: only a small alteration of the bioluminescence signal

## NC12CC3CC(CC(C3)C1)C2 [amantadine]
Aequorin (AEQ) [5]
  effect on bioluminescence generated by AEQ: do not decrease the bioluminescence

## Oc1ccc(Cc2nc3c(Cc4ccccc4)nc(-c4ccc(O)cc4)cn3c2O)cc1 [coelenterazine]
Apoaequorin (apoAEQ)
  EC50: 0.0618 µM

## CN1CCC[C@H]1c1cccnc1 [nicotine]
Aequorin (AEQ) [5]
  effect on bioluminescence generated by AEQ: do not decrease the bioluminescence
